Reference: ChEMBL document CHEMBL2062422, “Design, synthesis and biological evaluation of some novel thienopyrimidines and fused thienopyrimidines as anti-inflammatory agents” (Eur J Med Chem, 2012)

Assays:
Rattus norvegicus [1] = assay: Antiinflammatory activity in albino rat acute inflammatory model assessed as inhibition of formalin-induced paw edema at 10 mg/kg, po administered 1 hr post challenge measured after 1 hr; assay type: functional; conditions: in the assay text read “administered 1 hr prior to challenge” for “administered 1 hr post challenge”
Outline: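 Rats were randomised into groups of five. Dosing was 10 mg/kg po, given 1 h before 2% formalin (0.1 mL) was injected subplantar into the left hind paw under light ether anaesthesia. […] Values are mean ± S.E., N = 5 rats.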

Rattus norvegicus [2] = assay: Antiinflammatory activity in albino rat sub-acute inflammatory model assessed as inhibition of formalin-induced paw edema at 10 mg/kg, po administered 1 hr post challenge for 7 consecutive days measured at day 8 of challenge; assay type: functional; conditions: in the assay text read “1 hr prior to challenge” for “1 hr post challenge”
Rattus norvegicus [3] = assay: Antiinflammatory activity in albino rat sub-acute inflammatory model assessed as inhibition of turpentine-induced granuloma pouch at 10 mg/kg, po administered 1 hr […] for 7 consecutive days measured at day 8 of challenge; assay type: functional
Rattus norvegicus [4] = assay: Antiinflammatory activity in albino rat acute inflammatory model assessed as inhibition of formalin-induced paw edema at 10 mg/kg, po administered 1 hr prior to challenge measured after 2 hr
Rattus norvegicus [5] = assay: Antiinflammatory activity in albino rat acute inflammatory model assessed as inhibition of formalin-induced paw edema at 10 mg/kg, po administered 1 hr prior to challenge measured after 4 hr
Rattus norvegicus [6] = assay: Antiinflammatory activity in albino rat sub-acute inflammatory model assessed as inhibition of formalin-induced paw edema at 10 mg/kg, po administered 1 hr prior to challenge for 7 consecutive days measured at day 1 of challenge
Rattus norvegicus [7] = assay: Antiinflammatory activity in albino rat sub-acute inflammatory model assessed as inhibition of formalin-induced paw edema at 10 mg/kg, po administered 1 hr prior to challenge for 7 consecutive days measured at day 8 of challenge
Rattus norvegicus [8] = assay: Ulcerogenic activity in albino rat assessed as hyperemia at 300 mg/kg/day administered as equal doses at 0 and 12 hrs for three consecutive days measured at 6 hrs post last dose; assay type: toxicity, organism-based; conditions: in vivo
Outline: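 Male albino rats, 180–200 g, five per group, fasted 12 h with water ad libitum. Dosing was 300 mg/kg/day po, split into equal doses at 0 and 12 h, for 3 successive days. Controls received 1% gum acacia orally. Rats were killed with ether 6 h after the last dose. Stomachs were opened along the greater curvature, washed with cold saline and inspected under a 3X lens for hyperemia, hemorrhage, hemorrhagic erosion or ulcer.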

[9] = Ulcerogenic activity in po dosed albino rat measured after 24 hrs; assay type: toxicity, organism-based; conditions: in vivo
Outline: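 Male albino rats (180–200 g), five per group, fasted 12 h with water ad libitum. Compounds given orally as two equal doses at 0 and 12 h on three successive days, 300 mg/kg per day. Control received 1% gum acacia po. Rats killed 6 h after the last dose. Stomachs opened along the greater curvature, washed with cold saline and inspected under 3X magnification for hyperemia, hemorrhage, erosion or ulcer.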

Rattus norvegicus [10] = assay: Acute toxicity in albino rat at 0.1 to 0.3 g/kg/, po measured after 24 hrs; conditions: in vivo
Rattus norvegicus [11] = assay: Antiinflammatory activity in albino rat acute inflammatory model assessed as inhibition of formalin-induced paw edema at 10 mg/kg, po administered 1 hr prior to challenge measured after 1 hr

Cc1c(C(N)=O)sc2nc(S)n(Cc3ccccc3)c(=O)c12 gave an inhibition in vivo at 10 mg/kg (Rattus norvegicus [1]) of 25%, an inhibition in vivo at 10 mg/kg (Rattus norvegicus [2]) of 5% and an inhibition in vivo at 10 mg/kg (Rattus norvegicus [3]) of 4.07%. It also gave an inhibition in vivo at 10 mg/kg (Rattus norvegicus [4]) of 0%, an inhibition in vivo at 10 mg/kg (Rattus norvegicus [5]) of 5% and an inhibition in vivo at 10 mg/kg (Rattus norvegicus [6]) of 4%.

In the case of CSc1nc2sc(C(N)=O)c(C)c2c(=O)n1Cc1ccccc1, the inhibition in vivo at 10 mg/kg (Rattus norvegicus [1]) is reported as 44%, the inhibition in vivo at 10 mg/kg (Rattus norvegicus [3]) is reported as 11.3% and the inhibition in vivo at 10 mg/kg (Rattus norvegicus [4]) is reported as 43%. The inhibition in vivo at 10 mg/kg (Rattus norvegicus [5]) was 38%, the inhibition in vivo at 10 mg/kg (Rattus norvegicus [6]) was 17% and the inhibition in vivo at 10 mg/kg (Rattus norvegicus [7]) was 21%.

In the case of Cc1c(C(N)=O)sc2nc(NN)n(Cc3ccccc3)c(=O)c12, the inhibition in vivo at 10 mg/kg (Rattus norvegicus [1]) is reported as 69%, the inhibition in vivo at 10 mg/kg (Rattus norvegicus [2]) is reported as 43% and the inhibition in vivo at 10 mg/kg (Rattus norvegicus [3]) is reported as 44.8%. For the same molecule, the Activity (Rattus norvegicus [8]) was 10%, the LD50 at 24 h [9] was greater than 300 mg/kg and the Activity (Rattus norvegicus [10]) was “Non-toxic”. It also gave an inhibition in vivo at 10 mg/kg (Rattus norvegicus [4]) of 61%, an inhibition in vivo at 10 mg/kg (Rattus norvegicus [5]) of 51% and an inhibition in vivo at 10 mg/kg (Rattus norvegicus [6]) of 43%.

Cc1c(C(N)=O)sc2nc(N/N=C/c3ccc(Br)cc3)n(Cc3ccccc3)c(=O)c12 gave an inhibition in vivo at 10 mg/kg (Rattus norvegicus [1]) of 69%, an inhibition in vivo at 10 mg/kg (Rattus norvegicus [2]) of 34% and an inhibition in vivo at 10 mg/kg (Rattus norvegicus [3]) of 34.4%. It also gave an inhibition in vivo at 10 mg/kg (Rattus norvegicus [4]) of 39%, an inhibition in vivo at 10 mg/kg (Rattus norvegicus [5]) of 44% and an inhibition in vivo at 10 mg/kg (Rattus norvegicus [6]) of 39%.

Cc1c(C(N)=O)sc2c1c(=O)n(Cc1ccccc1)c1nnc(-c3ccc(Br)cc3)n21 showed an inhibition in vivo at 10 mg/kg (Rattus norvegicus [2]) of 30%, an inhibition in vivo at 10 mg/kg (Rattus norvegicus [3]) of 41.2% and an inhibition in vivo at 10 mg/kg (Rattus norvegicus [11]) of 31%. For the same molecule, the inhibition in vivo at 10 mg/kg (Rattus norvegicus [4]) was 39%, the inhibition in vivo at 10 mg/kg (Rattus norvegicus [5]) was 41% and the inhibition in vivo at 10 mg/kg (Rattus norvegicus [6]) was 37%.

With CC(=O)N1N=C2N(Cc3ccccc3)C(=O)c3c(sc(C(N)=O)c3C)N2C1c1ccc(Br)cc1 (centres undefined) the inhibition in vivo at 10 mg/kg (Rattus norvegicus [2]) was 30%, the inhibition in vivo at 10 mg/kg (Rattus norvegicus [3]) was 39.8% and the inhibition in vivo at 10 mg/kg (Rattus norvegicus [11]) was 31%. The inhibition in vivo at 10 mg/kg (Rattus norvegicus [4]) was 30%, the inhibition in vivo at 10 mg/kg (Rattus norvegicus [5]) was 36% and the inhibition in vivo at 10 mg/kg (Rattus norvegicus [6]) was 33%.

With Cc1c(C(N)=O)sc2c1c(=O)n(Cc1ccccc1)c1n[nH]c(=S)n21 the inhibition in vivo at 10 mg/kg (Rattus norvegicus [1]) was 50%, the inhibition in vivo at 10 mg/kg (Rattus norvegicus [2]) was 34% and the inhibition in vivo at 10 mg/kg (Rattus norvegicus [3]) was 23.1%. The Activity (Rattus norvegicus [8]) was 10%, the LD50 at 24 h [9] was greater than 300 mg/kg and the Activity (Rattus norvegicus [10]) was “Non-toxic”. It also gave an inhibition in vivo at 10 mg/kg (Rattus norvegicus [4]) of 56%, an inhibition in vivo at 10 mg/kg (Rattus norvegicus [5]) of 51% and an inhibition in vivo at 10 mg/kg (Rattus norvegicus [6]) of 41%.

With CCOC(=O)CSc1nnc2n(Cc3ccccc3)c(=O)c3c(C)c(C(N)=O)sc3n12 the inhibition in vivo at 10 mg/kg (Rattus norvegicus [1]) was 56%, the inhibition in vivo at 10 mg/kg (Rattus norvegicus [2]) was 36% and the inhibition in vivo at 10 mg/kg (Rattus norvegicus [3]) was 41.2%. For the same molecule, the Activity (Rattus norvegicus [8]) was 20%, the LD50 at 24 h [9] was greater than 300 mg/kg and the Activity (Rattus norvegicus [10]) was “Non-toxic”. It also gave an inhibition in vivo at 10 mg/kg (Rattus norvegicus [4]) of 61%, an inhibition in vivo at 10 mg/kg (Rattus norvegicus [5]) of 49% and an inhibition in vivo at 10 mg/kg (Rattus norvegicus [6]) of 41%.

In the case of Cc1c(C(N)=O)sc2c1c(=O)n(Cc1ccccc1)c1nnc(-c3ccccc3Cl)n21, the inhibition in vivo at 10 mg/kg (Rattus norvegicus [1]) is reported as 37%, the inhibition in vivo at 10 mg/kg (Rattus norvegicus [2]) is reported as 30% and the inhibition in vivo at 10 mg/kg (Rattus norvegicus [3]) is reported as 35.7%. It also gave an inhibition in vivo at 10 mg/kg (Rattus norvegicus [4]) of 43%, an inhibition in vivo at 10 mg/kg (Rattus norvegicus [5]) of 49% and an inhibition in vivo at 10 mg/kg (Rattus norvegicus [6]) of 33%.

Cc1c(C(N)=O)sc2c1c(=O)n(Cc1ccccc1)c1nncn21 showed an inhibition in vivo at 10 mg/kg (Rattus norvegicus [1]) of 56%, an inhibition in vivo at 10 mg/kg (Rattus norvegicus [2]) of 32% and an inhibition in vivo at 10 mg/kg (Rattus norvegicus [3]) of 39.4%. It also gave an inhibition in vivo at 10 mg/kg (Rattus norvegicus [4]) of 43%, an inhibition in vivo at 10 mg/kg (Rattus norvegicus [5]) of 54% and an inhibition in vivo at 10 mg/kg (Rattus norvegicus [6]) of 39%.

For Cc1c(C(N)=O)sc2c1c(=O)n(Cc1ccccc1)c1n[nH]c(=O)n21, the inhibition in vivo at 10 mg/kg (Rattus norvegicus [1]) was 75%, the inhibition in vivo at 10 mg/kg (Rattus norvegicus [2]) was 37% and the inhibition in vivo at 10 mg/kg (Rattus norvegicus [3]) was 38.5%. For the same molecule, the Activity (Rattus norvegicus [8]) was “Non-toxic”, the LD50 at 24 h [9] was greater than 300 mg/kg and the Activity (Rattus norvegicus [10]) was “Non-toxic”. The inhibition in vivo at 10 mg/kg (Rattus norvegicus [4]) was 61%, the inhibition in vivo at 10 mg/kg (Rattus norvegicus [5]) was 49% and the inhibition in vivo at 10 mg/kg (Rattus norvegicus [6]) was 43%.

CCOC(=O)Cc1nnc2n(Cc3ccccc3)c(=O)c3c(C)c(C(N)=O)sc3n12 gave an inhibition in vivo at 10 mg/kg (Rattus norvegicus [2]) of 37%, an inhibition in vivo at 10 mg/kg (Rattus norvegicus [3]) of 39.8% and an inhibition in vivo at 10 mg/kg (Rattus norvegicus [6]) of 46%.

Cc1c(C(N)=O)sc2c1C(=O)N(Cc1ccccc1)C1=NN=C(c3ccc(Cl)cc3)CN12 gave an inhibition in vivo at 10 mg/kg (Rattus norvegicus [1]) of 44%, an inhibition in vivo at 10 mg/kg (Rattus norvegicus [2]) of 37% and an inhibition in vivo at 10 mg/kg (Rattus norvegicus [3]) of 38.5%. It also gave an inhibition in vivo at 10 mg/kg (Rattus norvegicus [4]) of 43%, an inhibition in vivo at 10 mg/kg (Rattus norvegicus [5]) of 46% and an inhibition in vivo at 10 mg/kg (Rattus norvegicus [6]) of 46%.

Cc1c(C(N)=O)sc2nc(-n3nc(-c4ccc(Cl)cc4)cc3N)n(Cc3ccccc3)c(=O)c12 gave an inhibition in vivo at 10 mg/kg (Rattus norvegicus [1]) of 56%, an inhibition in vivo at 10 mg/kg (Rattus norvegicus [2]) of 30% and an inhibition in vivo at 10 mg/kg (Rattus norvegicus [3]) of 40.3%. The Activity (Rattus norvegicus [8]) was “Non-toxic”, the LD50 at 24 h [9] was greater than 300 mg/kg and the Activity (Rattus norvegicus [10]) was “Non-toxic”. It also gave an inhibition in vivo at 10 mg/kg (Rattus norvegicus [4]) of 52%, an inhibition in vivo at 10 mg/kg (Rattus norvegicus [5]) of 46% and an inhibition in vivo at 10 mg/kg (Rattus norvegicus [6]) of 35%.

Molecule Cc1cc(C)n(-c2nc3sc(C(N)=O)c(C)c3c(=O)n2Cc2ccccc2)n1 has an inhibition in vivo at 10 mg/kg (Rattus norvegicus [1]) of 44%, an inhibition in vivo at 10 mg/kg (Rattus norvegicus [2]) of 32% and an inhibition in vivo at 10 mg/kg (Rattus norvegicus [3]) of 40.3%. For the same molecule, the inhibition in vivo at 10 mg/kg (Rattus norvegicus [4]) was 39%, the inhibition in vivo at 10 mg/kg (Rattus norvegicus [5]) was 49% and the inhibition in vivo at 10 mg/kg (Rattus norvegicus [6]) was 39%.

In the case of CC1=NN(c2nc3sc(C(N)=O)c(C)c3c(=O)n2Cc2ccccc2)C(=O)C1, the inhibition in vivo at 10 mg/kg (Rattus norvegicus [1]) is reported as 37%, the inhibition in vivo at 10 mg/kg (Rattus norvegicus [2]) is reported as 34% and the inhibition in vivo at 10 mg/kg (Rattus norvegicus [3]) is reported as 38.9%. The Activity (Rattus norvegicus [8]) was “Non-toxic”, the LD50 at 24 h [9] was greater than 300 mg/kg and the Activity (Rattus norvegicus [10]) was “Non-toxic”. The inhibition in vivo at 10 mg/kg (Rattus norvegicus [4]) was 48%, the inhibition in vivo at 10 mg/kg (Rattus norvegicus [5]) was 46% and the inhibition in vivo at 10 mg/kg (Rattus norvegicus [6]) was 39%.

For O=C([O-])Cc1ccccc1Nc1c(Cl)cccc1Cl.[Na+] [DICLOFENAC SODIUM], the inhibition in vivo at 10 mg/kg (Rattus norvegicus [1]) was 63% and the Activity (Rattus norvegicus [8]) was “Non-toxic”.

Work on COc1ccc2c(c1)c(CC(=O)O)c(C)n2C(=O)c1ccc(Cl)cc1 [INDOMETHACIN] yielded an Activity (Rattus norvegicus [8]) of 100%.
